Assay results: ChEMBL document CHEMBL4414567, “α-Pyrone and Sterol Constituents of Penicillium aurantiacobrunneum, a Fungal Associate of the Lichen Niebla homalea” (J Nat Prod, 2019)

How the values were obtained:
Type in all cases: functional, cell-based
[1] = test system: HeLa; assay: Antiproliferative activity against human HeLa cells measured after 72 hrs by sulforhodamine B assay
In short: (§1)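 SRB antiproliferation assay: cells seeded at 100,000 cells per mL in 96-well plates, incubated with compound 72 h at 37 °C in 95% air/5% CO2; sulforhodamine B staining read-out; three independent experiments, each in triplicate.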

[2] = test system: MCF7; assay: Antiproliferative activity against human MCF7 cells measured after 72 hrs by sulforhodamine B assay; settings: MCF7, 72 h
In short: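 SRB assay. MCF-7 cells grown in RPMI-1640 with L-glutamine, 10% FBS and 1% antibiotic-antimycotic, at 37 °C in 95% air/5% CO2, and subcultured at 80–90% confluence. Seeded at 6000 cells per mL in 96-well plates, exposed for 72 h at 37 °C, then read by sulforhodamine B staining. Three independent experiments, each in triplicate.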

[3] = test system: DU-145; assay: Antiproliferative activity against human DU145 cells measured after 72 hrs by sulforhodamine B assay; settings: DU-145, 72 h; in short: as §1
[4] = test system: HT-29; assay: Antiproliferative activity against human HT-29 cells measured after 72 hrs by sulforhodamine B assay; settings: HT-29, 72 h; in short: as §1
[5] = test system: A2780; assay: Antiproliferative activity against human A2780 cells measured after 72 hrs by sulforhodamine B assay; settings: A2780, 72 h
In short: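 A2780 cells grown in RPMI-1640 with L-glutamine, 10% FBS and 1% antibiotic-antimycotic, 37 °C, 5% CO2, subcultured at 80–90% confluence; seeded at 25000 cells per mL in 96-well plates; compound exposure 72 h at 37 °C; sulforhodamine B read-out; three independent experiments, each in triplicate.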

Compound	IC50 [1] [µM]	IC50 [2] [µM]	IC50 [3] [µM]	IC50 [4] [µM]	IC50 [5] [µM]
C=C(CC[C@@]1(C)O[C@H]2O[C@H]3C[C@H]1[C@]21CC[C@@H]2[C@@]4(C)CC[C@H](O)C[C@@H]4C[C@H](O)[C@@]2(O)[C@H]31)C(C)C	> 10	> 10	> 10	> 10	> 10
C=C(CC[C@]1(C)O[C@@H]2O[C@@]34[C@H](O)C[C@H]5C[C@@H](O)CC[C@]5(C)[C@H]3CC[C@]23[C@H]4[C@H](O)C[C@@H]31)C(C)C	> 10	> 10	> 10	9.8	> 10
COc1cc(=O)oc(/C=C/C=C/C=C/C(C)=C/[C@]2(C)O[C@H](C)[C@](C)(O)[C@@H]2O)c1C	> 10	4.2 to 6	> 10	> 10	5.7 to 8.2
CC(=O)O[C@H]1C(=O)[C@@]2(C)[C@H]([C@H](OC(=O)c3ccccc3)[C@]3(O)C[C@H](OC(=O)[C@H](O)[C@@H](NC(=O)c4ccccc4)c4ccccc4)C(C)=C1C3(C)C)[C@]1(OC(C)=O)CO[C@@H]1C[C@@H]2O [PACLITAXEL]	–	–	0.001	–	0.018
